These results are taken from ChEMBL document CHEMBL1765064, “Discovery of potent and selective inhibitors of ataxia telangiectasia mutated and Rad3 related (ATR) protein kinase as potential anticancer agents” (J Med Chem, 2011).

pIC50, pKi: −log10 of the molar value.

In series [1] the target is T1, Serine/threonine-protein kinase ATR (Homo sapiens, UniProt Q13535). Put plainly: Inhibition of full length recombinant ATR after 24 hrs by radiometric phosphate incorporation assay. The method, boiled down:
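Radiometric [γ-33P]ATP incorporation into target peptide. Full-length ATR and ATM were made in-house; DNA-PK was purchased. Kinase, buffer and peptide were premixed, then compound was added in DMSO (7% final DMSO). Reactions started with ATP at 25 °C and were stopped with phosphoric acid (100 mM final) plus ATP (0.66 μM final). Peptide was captured on phosphocellulose, washed, and scintillation-counted.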

Series [2] has as its target Serine-protein kinase ATM (Homo sapiens, UniProt Q13315). Put plainly: Inhibition of full length recombinant ATM after 24 hrs by radiometric phosphate incorporation assay.
Series [3] addresses DNA-dependent protein kinase catalytic subunit (Homo sapiens, UniProt P78527). Put plainly: Inhibition of DNAPK after 2 hrs by radiometric phosphate incorporation assay.
The target in series [4] is T1, Serine/threonine-protein kinase ATR. Put plainly: Inhibition of ATR in human HT-29 cells assessed as hydroxyurea-induced phosphorylation of H2AX by immunofluorescence microscopy. Type of series: cell-based.
A further series concerns the target Cytochrome P450 3A4 (Homo sapiens, UniProt P08684). Put plainly: Inhibition of CYP3A4. It counts as ADME.
Series [5] addresses Serine/threonine-protein kinase mTOR (Homo sapiens, UniProt P42345). The series is described as follows: Inhibition of mTOR by radiometric phosphate incorporation assay.
Series [6] is described as follows: Permeability from apical to basolateral side of human Caco2 cells. It counts as ADME, cell-based. As to conditions: Caco-2, read-out: permeability. A general note: Passage across Caco-2 layers is used to estimate intestinal permeability.
Series [7] can be described thus: Permeability from basolateral to apical side of human Caco2 cells. It counts as ADME, cell-based. As to conditions: Caco-2, read-out: permeability.
Series [8] has as its system HCT-116. The series is described as follows: Cytotoxicity against human HCT116 cells after 96 hrs by MTS assay. As to conditions: HCT-116, 96 h. It counts as functional, cell-based. The method in brief: (§1)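 Exponentially growing cells were plated and left to adhere overnight. Compounds were added at the indicated concentrations for 96 h. MTS reagent was then added, and absorbance at 490 nm was read 1 h later as a measure of cell density.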
(In general: Formazan colour is commonly taken as a measure of viable cells.)

The subject of series [9] is HFL1. Put plainly: Cytotoxicity against human HFL1 cells at up to 20 uM after 96 hrs by MTS assay. It counts as cell-based. As to conditions: hfl1, 96 h. The method in brief: as §1
Series [10] deals with HCT-116. Put plainly: Potentiation of cisplatin-induced cytotoxicity against human HCT116 cells at 0.62 uM after 96 hrs by MTS assay. Type of series: functional. The method in brief:
(§2)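 Exponentially growing cells (ATCC lines, kept per supplier) plated and left to adhere overnight, then given inhibitor at 0.62 μM combined with cisplatin at the indicated concentrations for 96 h. Cell density read by MTS reagent, absorbance at 490 nm 1 h after addition. Fold change in cisplatin potency taken as potentiation. Synergy judged by MacSynergy analysis.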

Series [11] has as its system HFL1. The series is described as follows: Potentiation of cisplatin-induced cytotoxicity against human HFL1 cells at 0.62 uM after 96 hrs by MTS assay. Type of series: cell-based. As to conditions: hfl1, 96 h. The method in brief:
as §2

In series [12] the target is T1, Serine/threonine-protein kinase ATR. Put plainly: Competitive inhibition of full length recombinant ATR Morrison equation analysis. The method in brief: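 Mean IC50s were plotted against ATP concentration and fit to the tight-binding competitive-inhibition equation IC50 = Ki(1 + [ATP]/Km) + [E]/2 to obtain Ki.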

As a reminder, the pIC50 is the IC50 on a negative log10 scale, so that one unit is a factor of ten. Broadly, the pKi is the negative decadic logarithm of the Ki, by convention in mol/L.

Chain of DNA-dependent protein kinase catalytic subunit (P78527 whole entry): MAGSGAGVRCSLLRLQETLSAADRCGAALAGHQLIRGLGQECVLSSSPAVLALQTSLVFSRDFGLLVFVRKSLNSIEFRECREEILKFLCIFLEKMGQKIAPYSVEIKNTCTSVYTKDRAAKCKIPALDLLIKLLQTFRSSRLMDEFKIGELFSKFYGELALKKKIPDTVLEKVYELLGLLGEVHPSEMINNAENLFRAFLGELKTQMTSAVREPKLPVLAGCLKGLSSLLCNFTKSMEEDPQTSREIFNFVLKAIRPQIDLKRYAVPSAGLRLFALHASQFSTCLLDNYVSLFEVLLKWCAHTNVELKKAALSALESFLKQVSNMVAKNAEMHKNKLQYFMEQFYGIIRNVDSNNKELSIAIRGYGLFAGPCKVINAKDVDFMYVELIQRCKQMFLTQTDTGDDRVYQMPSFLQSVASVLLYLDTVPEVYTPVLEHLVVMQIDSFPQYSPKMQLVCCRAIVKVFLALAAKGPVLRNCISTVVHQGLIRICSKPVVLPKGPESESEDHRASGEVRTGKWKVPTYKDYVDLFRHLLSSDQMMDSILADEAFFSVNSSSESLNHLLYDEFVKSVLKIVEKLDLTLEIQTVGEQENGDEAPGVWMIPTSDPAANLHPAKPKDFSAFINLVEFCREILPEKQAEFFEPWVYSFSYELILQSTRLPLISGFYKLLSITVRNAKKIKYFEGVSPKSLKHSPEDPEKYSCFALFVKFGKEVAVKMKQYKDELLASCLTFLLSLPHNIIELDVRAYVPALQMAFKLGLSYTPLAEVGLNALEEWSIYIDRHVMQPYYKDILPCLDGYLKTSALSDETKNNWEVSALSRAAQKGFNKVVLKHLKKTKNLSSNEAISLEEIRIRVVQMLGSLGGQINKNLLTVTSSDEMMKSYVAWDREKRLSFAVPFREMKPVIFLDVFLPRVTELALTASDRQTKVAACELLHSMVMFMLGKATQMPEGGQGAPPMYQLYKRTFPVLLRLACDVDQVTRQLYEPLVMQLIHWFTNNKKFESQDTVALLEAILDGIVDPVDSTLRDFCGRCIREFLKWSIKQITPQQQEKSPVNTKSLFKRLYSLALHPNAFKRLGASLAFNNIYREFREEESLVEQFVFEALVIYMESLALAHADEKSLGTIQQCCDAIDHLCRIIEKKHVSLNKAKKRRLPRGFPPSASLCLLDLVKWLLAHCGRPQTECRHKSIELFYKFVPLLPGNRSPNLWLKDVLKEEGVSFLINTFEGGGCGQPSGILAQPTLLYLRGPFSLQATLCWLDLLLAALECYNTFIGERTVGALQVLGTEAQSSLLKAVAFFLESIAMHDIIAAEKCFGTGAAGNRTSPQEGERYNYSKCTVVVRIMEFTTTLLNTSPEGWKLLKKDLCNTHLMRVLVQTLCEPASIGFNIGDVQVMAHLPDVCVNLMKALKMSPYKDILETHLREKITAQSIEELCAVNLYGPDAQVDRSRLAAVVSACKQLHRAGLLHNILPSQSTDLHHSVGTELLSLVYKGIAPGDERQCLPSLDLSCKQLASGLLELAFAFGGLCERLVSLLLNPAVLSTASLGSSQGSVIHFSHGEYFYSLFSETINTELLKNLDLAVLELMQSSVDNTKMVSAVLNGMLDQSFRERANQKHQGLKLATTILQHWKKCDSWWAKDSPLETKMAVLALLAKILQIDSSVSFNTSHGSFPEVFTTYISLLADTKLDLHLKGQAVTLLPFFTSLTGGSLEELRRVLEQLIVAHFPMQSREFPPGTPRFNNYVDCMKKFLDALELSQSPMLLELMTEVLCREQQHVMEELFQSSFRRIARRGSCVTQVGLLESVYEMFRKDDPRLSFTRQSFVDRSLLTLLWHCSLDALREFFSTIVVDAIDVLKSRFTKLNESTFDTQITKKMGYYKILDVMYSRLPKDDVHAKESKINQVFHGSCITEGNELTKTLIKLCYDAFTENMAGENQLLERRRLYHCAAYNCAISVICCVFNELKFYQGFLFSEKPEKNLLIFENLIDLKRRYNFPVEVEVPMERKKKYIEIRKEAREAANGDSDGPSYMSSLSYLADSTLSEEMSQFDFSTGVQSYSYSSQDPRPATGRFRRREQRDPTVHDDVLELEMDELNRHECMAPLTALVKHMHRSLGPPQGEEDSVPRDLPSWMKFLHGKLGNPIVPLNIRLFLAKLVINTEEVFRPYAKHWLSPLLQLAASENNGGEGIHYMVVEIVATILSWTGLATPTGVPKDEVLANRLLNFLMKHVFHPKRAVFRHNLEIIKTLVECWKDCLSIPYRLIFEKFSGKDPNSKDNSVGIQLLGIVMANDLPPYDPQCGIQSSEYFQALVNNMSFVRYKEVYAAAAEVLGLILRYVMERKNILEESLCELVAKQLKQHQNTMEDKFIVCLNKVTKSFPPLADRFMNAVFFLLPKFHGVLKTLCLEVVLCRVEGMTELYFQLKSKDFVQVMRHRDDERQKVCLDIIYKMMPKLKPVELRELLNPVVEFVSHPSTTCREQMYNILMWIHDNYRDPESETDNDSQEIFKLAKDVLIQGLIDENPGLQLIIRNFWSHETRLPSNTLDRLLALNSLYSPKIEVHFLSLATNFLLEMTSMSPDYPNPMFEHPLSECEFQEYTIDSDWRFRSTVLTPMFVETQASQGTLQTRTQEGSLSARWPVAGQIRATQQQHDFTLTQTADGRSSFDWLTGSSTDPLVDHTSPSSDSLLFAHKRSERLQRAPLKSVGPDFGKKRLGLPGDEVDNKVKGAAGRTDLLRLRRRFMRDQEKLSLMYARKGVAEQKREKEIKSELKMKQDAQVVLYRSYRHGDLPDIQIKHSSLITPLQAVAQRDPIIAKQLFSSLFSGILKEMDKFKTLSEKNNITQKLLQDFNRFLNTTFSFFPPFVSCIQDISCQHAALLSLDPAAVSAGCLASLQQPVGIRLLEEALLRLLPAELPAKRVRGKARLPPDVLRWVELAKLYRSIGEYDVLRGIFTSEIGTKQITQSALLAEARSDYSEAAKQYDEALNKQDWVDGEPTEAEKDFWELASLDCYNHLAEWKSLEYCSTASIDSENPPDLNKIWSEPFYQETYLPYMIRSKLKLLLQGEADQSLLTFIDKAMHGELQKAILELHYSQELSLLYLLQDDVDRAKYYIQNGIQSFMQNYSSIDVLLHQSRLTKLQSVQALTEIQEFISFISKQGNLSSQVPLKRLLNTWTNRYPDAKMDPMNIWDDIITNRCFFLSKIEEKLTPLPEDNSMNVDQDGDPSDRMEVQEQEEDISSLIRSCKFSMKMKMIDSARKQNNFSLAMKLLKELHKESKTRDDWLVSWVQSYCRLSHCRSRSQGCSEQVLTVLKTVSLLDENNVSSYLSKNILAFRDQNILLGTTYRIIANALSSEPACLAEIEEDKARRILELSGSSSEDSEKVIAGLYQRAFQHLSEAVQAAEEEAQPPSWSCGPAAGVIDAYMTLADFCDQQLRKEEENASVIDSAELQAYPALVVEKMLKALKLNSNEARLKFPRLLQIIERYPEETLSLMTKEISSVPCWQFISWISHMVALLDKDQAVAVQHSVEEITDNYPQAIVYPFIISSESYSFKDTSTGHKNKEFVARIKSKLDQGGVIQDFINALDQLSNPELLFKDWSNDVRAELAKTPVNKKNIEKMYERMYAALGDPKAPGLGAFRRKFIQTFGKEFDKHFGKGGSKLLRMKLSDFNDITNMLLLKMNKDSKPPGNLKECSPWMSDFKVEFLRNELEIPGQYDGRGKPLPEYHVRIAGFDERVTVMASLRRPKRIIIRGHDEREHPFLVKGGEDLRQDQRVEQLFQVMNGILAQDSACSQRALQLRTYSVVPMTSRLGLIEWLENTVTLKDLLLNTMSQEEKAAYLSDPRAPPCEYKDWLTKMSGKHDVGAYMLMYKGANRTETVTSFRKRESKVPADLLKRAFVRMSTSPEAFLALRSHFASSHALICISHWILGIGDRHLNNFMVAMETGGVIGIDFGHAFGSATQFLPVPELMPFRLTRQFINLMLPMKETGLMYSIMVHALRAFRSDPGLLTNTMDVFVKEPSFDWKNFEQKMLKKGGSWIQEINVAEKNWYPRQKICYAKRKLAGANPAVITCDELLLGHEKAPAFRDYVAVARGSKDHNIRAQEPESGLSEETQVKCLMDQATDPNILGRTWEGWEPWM
Chain of Cytochrome P450 3A4 (P08684 whole entry): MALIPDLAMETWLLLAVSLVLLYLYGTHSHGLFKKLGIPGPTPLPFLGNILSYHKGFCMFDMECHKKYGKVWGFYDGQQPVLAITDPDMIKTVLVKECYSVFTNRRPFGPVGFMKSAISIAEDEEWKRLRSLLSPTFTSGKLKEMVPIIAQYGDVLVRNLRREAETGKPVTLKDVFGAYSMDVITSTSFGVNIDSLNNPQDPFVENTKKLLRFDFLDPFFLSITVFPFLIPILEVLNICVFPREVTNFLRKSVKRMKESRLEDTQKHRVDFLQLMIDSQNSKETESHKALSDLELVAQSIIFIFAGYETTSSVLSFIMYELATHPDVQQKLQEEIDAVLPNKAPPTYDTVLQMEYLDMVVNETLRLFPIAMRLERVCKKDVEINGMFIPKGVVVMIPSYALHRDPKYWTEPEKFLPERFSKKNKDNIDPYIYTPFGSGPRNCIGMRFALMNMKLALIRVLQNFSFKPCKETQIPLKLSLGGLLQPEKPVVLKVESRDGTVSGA

Regarding `Nc1ncc(-c2ccccc2)nc1C(=O)Nc1ccccc1`, the negative logarithm of the IC50 (pIC50) in series [1] is 6.21; in series [2] it was less than 5.10; in series [3] it was less than 5.10; in [4], less than 5.60; against Cytochrome P450 3A4, less than 4.00.
As to `CC(C)S(=O)(=O)c1ccc(-c2cnc(N)c(C(=O)Nc3ccccc3)n2)cc1`, the negative-log IC50 (pIC50) was 8.10 in series [1], less than 5.10 in series [2], 5.25 in [3] and 6.00 in series [4].
With `Nc1ncc(-c2cccnc2)nc1C(=O)Nc1ccccc1`, the pIC50 in series [1] is 6.74; in series [2], less than 5.10; in series [3], less than 5.10; at Cytochrome P450 3A4, 5.70.
As for `Nc1ncc(-c2ccc(C(=O)N3CCCC3)cc2)nc1C(=O)Nc1ccccc1`, the negative logarithm of the IC50 (pIC50) in [1] is 7.27; in [2], less than 5.10; in series [3] it was 5.55; in series [4], 5.85.
Regarding `Cn1c(=O)c2c(ncn2C)n(C)c1=O` [CAFFEINE], the negative logarithm of the IC50 (pIC50) in [1] is 2.96; in series [2], 3.70; in series [3], 2.00; in series [5], 3.40.
For `O=c1cc(-c2cccc3c2Sc2ccccc2S3)oc(N2CCOCC2)c1` [KU-55933], the results for the pIC50 in [1] and in series [5] were less than 4.00 and 5.03, respectively.
As to `CN(C)C(=O)c1ccc(-c2cnc(N)c(C(=O)Nc3ccccc3)n2)cc1Cl`, the pIC50 in [1] is 7.32; in series [2] it was less than 5.10; in [3], less than 5.10; in series [4], 4.92.
Turning to `CC(CCO)S(=O)(=O)c1ccc(-c2cnc(N)c(C(=O)Nc3ccccc3)n2)cc1` (stereo not given), the negative logarithm of the IC50 (pIC50) is 8.10 in series [1], less than 5.10 in series [2], 5.49 in series [3] and 6.42 in series [4].
On the same counts, the results for `CCS(=O)(=O)c1ccc(-c2cnc(N)c(C(=O)Nc3ccccc3)n2)cc1` are 7.92, less than 5.10, 5.24 and 5.82.
With `CC(CN(C)C)S(=O)(=O)c1ccc(-c2cnc(N)c(C(=O)Nc3ccccc3)n2)cc1` (stereo not given), the negative logarithm of the IC50 (pIC50) in series [1] was 7.92; in [2], less than 5.10; in series [3], less than 5.10; in series [4], 6.38; in the series on HCT-116 [8], 5.96. Moreover, the Papp A→B in series [6] worked out at 17 ×10⁻⁶ cm/s. Also, the Papp B→A in [7] was determined as 23 ×10⁻⁶ cm/s. Further, the Activity result in the series on HFL1 [9] is listed as “Non-toxic”. Besides, the figures for the “fold change (FC)” value in the series with HCT-116 [10] and in the series with HFL1 [11] were 7 and 1.1, respectively. In addition, the pKi in series [12] was 8.22.
For the compound `C[S+]([O-])c1ccc(-c2cnc(N)c(C(=O)Nc3ccccc3)n2)cc1` (stereo not given), the pIC50 is 7.25 in [1], less than 5.10 in series [2], 5.17 in [3] and 5.27 in [4].
